This passage reports IC50, inhibition and Activity results from ChEMBL document CHEMBL3739334, “Spiroindole Alkaloids and Spiroditerpenoids from Aspergillus duricaulis and Their Potential Neuroprotective Effects” (J Nat Prod, 2015).

Data set [1] addresses T1, Amyloid-beta precursor protein (Homo sapiens, UniProt P05067). Nature of the data set: Inhibition of amyloid beta (1 to 42 residues) (unknown origin) aggregation after 24 hrs by thioflavin T assay. The gist of the method:
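Aβ1−42 was dissolved in DMSO as a 1 mg/mL stock, then incubated at 20 μM with a range of sample concentrations for 24 h at 37 °C. Thioflavin T was added to 3 μM, and fluorescence was read 30 min later (ex 442 nm, em 485 nm). Aβ alone served as control. Run in triplicate; IC50 is the mean.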

Data set [2] concerns the target T1, Amyloid-beta precursor protein. Nature of the data set: Inhibition of amyloid beta (1 to 42 residues) (unknown origin) aggregation at 100 uM after 24 hrs by thioflavin T assay.
Data set [3] can be described thus: Cytotoxicity against rat PC12 cells. Format: cell-based. The conditions noted are these: pc-12.

A word on the IC50: it is the concentration that inhibits the measured activity by half. A word on the inhibition: it is the percentage by which the read-out fell short of the control.

T1 sequence (P05067 whole entry, the tested form may be a part): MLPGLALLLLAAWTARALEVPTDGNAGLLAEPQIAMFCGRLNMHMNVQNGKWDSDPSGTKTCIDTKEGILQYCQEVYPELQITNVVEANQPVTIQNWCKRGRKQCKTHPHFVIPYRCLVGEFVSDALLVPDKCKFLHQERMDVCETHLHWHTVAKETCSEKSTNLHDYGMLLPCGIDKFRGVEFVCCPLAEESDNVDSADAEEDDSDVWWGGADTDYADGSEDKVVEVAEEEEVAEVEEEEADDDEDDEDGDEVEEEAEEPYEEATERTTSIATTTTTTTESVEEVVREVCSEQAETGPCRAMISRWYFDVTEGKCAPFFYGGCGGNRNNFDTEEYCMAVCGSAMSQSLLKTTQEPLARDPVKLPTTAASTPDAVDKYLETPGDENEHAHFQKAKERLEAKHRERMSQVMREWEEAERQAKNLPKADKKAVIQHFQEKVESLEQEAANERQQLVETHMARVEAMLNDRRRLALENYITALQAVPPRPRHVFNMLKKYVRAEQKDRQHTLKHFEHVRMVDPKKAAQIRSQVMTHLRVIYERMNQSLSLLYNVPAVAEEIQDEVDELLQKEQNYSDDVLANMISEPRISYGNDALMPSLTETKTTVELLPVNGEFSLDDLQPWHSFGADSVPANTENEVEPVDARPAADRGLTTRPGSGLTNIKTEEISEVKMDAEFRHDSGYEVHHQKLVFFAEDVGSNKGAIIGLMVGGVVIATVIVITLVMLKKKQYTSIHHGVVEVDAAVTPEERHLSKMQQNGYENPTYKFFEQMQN

Turning to `O=C(/C=C/c1ccc(O)c(O)c1)O[C@H](Cc1ccc(O)c(O)c1)C(=O)O` [ROSMARINIC ACID], the IC50 in data set [1] was 71.9 µM.

With `C[C@@H]1C[C@@]23C[C@H]4C(C)(C)[C@@]5(C[C@]4(CN2C1=O)N(C)C3=O)C(=O)Nc1c5ccc2c1OC=CC(C)(C)O2`, in data set [1], the IC50 is more than 300 µM.

Consider `CC1=CC[C@@H]2[C@@]3(C)[C@@H](O)CC(=O)OC(C)(C)[C@@H]3CC[C@@]2(C)[C@]12Cc1c(c(C)c(C)oc1=O)O2`, for which the IC50 in data set [1] was more than 300 µM.

In data set [1], `C[C@H]1CN2C[C@]34C[C@@]5(C(=O)Nc6c5ccc5c6OC=CC(C)(C)O5)C(C)(C)[C@@H]3C[C@@]2(C1)C(=O)N4C` registered an IC50 of 269 µM. For the same compound, the inhibition in data set [2] came to 30%.

`CC1(C)C=Cc2cc(C(=O)O)ccc2O1` gave an IC50 in data set [1] of more than 300 µM.

In data set [1], `C[C@@H]1C[C@@]23C[C@H]4C(C)(C)[C@@]5(C[C@]4(CN2C1=O)NC3=O)C(=O)Nc1c5ccc2c1C=CC(C)(C)O2` came in with an IC50 of 244 µM. This compound also displayed an inhibition in data set [2] of 30%.

For the compound `C[C@@H]1C[C@@]23C[C@H]4C(C)(C)[C@@]5(C[C@]4(CN2C1=O)N(C)C3=O)C(=O)Nc1c5ccc2c1C=CC(C)(C)O2`, in data set [1], the IC50 is more than 300 µM.

`CC(=O)O[C@H]1CC(=O)OC(C)(C)[C@@H]2CC[C@]3(C)[C@H](CC=C(C)[C@@]34C[C@]3(OC(C)=C(C)C3=O)C(=O)O4)[C@@]12C` showed an IC50 in data set [1] of more than 300 µM.

The compound `CN1C(=O)[C@@]23CCC(=O)N2C[C@@]12C[C@@]1(C(=O)Nc4c1ccc1c4C=CC(C)(C)O1)C(C)(C)[C@@H]2C3` yielded an IC50 in data set [1] of 187 µM. The compound further gave an inhibition in data set [2] of 30%.

Consider `C[C@H]1CN2C[C@]34C[C@@]5(C(=O)Nc6c5ccc5c6C=CC(C)(C)O5)C(C)(C)[C@@H]3C[C@@]2(C1)C(=O)N4C`, for which half-maximal inhibition in data set [1] (IC50) was put at 204 µM. Besides, in data set [2], the inhibition turned out to be 30%. Further, the Activity result in data set [3] is recorded as “Toxic”.

In data set [1], `C[C@@H]1C[C@@]23C[C@H]4C(C)(C)[C@@]5(C[C@]4(CN2C1=O)NC3=O)C(=O)Nc1c5ccc2c1OC=CC(C)(C)O2` showed a half-inhibitory concentration (IC50) of more than 300 µM.

In data set [1], `CC1=CC[C@@H]2[C@@]3(C)C=CC(=O)OC(C)(C)[C@@H]3CC[C@@]2(C)[C@]12Cc1c(c(C)c(C)oc1=O)O2` displayed an IC50 of more than 300 µM.
